Bioassay records: PubChem BioAssay, The Scripps Research Institute Molecular Screening Center
Shown is part of a subset that was picked to be rich in hits.
RORa inhibitor – blocks the human nuclear receptor RORA; CHO-K1 Gal4-RORA LBD luciferase reporter, luminescence; inhibition, % at 10 µM; actives 0.43% (n = 65,000); P35398;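 active = inhibition above the mean of all tested compounds plus 3 SD, cut at about 52% in these data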;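 also: 0% = RORA-transfected cells with DMSO and 100% = mock-transfected cells lacking RORA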
Target sequence (P35398 whole entry, looked up, the tested form may be a part): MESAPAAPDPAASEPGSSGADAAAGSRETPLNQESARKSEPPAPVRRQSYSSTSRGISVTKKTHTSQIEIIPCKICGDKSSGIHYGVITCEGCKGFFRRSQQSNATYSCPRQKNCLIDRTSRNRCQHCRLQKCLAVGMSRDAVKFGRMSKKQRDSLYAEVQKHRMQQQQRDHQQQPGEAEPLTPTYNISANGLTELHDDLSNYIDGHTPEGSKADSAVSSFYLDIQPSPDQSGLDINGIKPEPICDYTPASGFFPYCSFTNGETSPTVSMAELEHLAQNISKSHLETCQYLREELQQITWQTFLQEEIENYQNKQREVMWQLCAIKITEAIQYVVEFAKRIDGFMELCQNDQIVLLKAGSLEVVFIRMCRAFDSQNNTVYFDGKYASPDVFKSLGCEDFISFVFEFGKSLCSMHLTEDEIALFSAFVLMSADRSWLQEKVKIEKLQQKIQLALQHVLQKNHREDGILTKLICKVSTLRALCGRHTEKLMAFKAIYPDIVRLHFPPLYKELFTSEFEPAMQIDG
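Test system: CHO-K1 cells with Gal4-hRORA LBD fusion and pG5-luc reporter / Compound: single concentration per compound, 10 µM final / Schedule: 20 h compound treatment, 37 °C / Signal: luminescence from basal luciferase reporter expression / Read-out: % inhibition / Control set: mock-transfected cells as 100%, +RORA DMSO cells as 0% / Replicates: tested once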
Active calls of the source: *.

SMILES	RORa inhibitor
Cc1nc2ncnn2c(C)c1CCC(=O)Nc1ccc(S(=O)(=O)N2CCCCCC2)cc1	-10.5
Clc1ccc(OCc2nnc(-c3ccccc3Br)o2)c(Cl)c1	-90.4
Cc1ccc2[nH]c3c(N4CCCCCC4)ncnc3c2c1	77.7*
O=C(NCCOc1ccccc1)c1ccc2c(c1)OCO2	62.8*
CC(=O)c1c(C)[nH]c(C(=O)OCCCCN2C(=O)c3ccccc3C2=O)c1C	77.7*
O=C(Nc1ccc(N2CCOCC2)c(Cl)c1)C1CCCCC1	-49.4
CCCCC(=O)Nc1ccc(C(=O)N2CCCC(C(=O)OCC)C2)cc1 (stereo not given)	-2.6
Cc1ccc(-c2noc(CCCC(=O)Nc3cccnc3)n2)cc1	53.4*
CCOc1ccc(OCC(=O)Nc2ccc(S(=O)(=O)Nc3cc(C)nc(C)n3)cc2)cc1	-4.9
Nc1nc(CSc2nc3ccccc3s2)nc(N2CCCCC2)n1	-14.1
CCCC(C(=O)NCc1ccc(OC)cc1)N(Cc1ccco1)C(=O)c1snc(C(N)=O)c1N (stereo not given)	-24.3
COc1ccc2c(c1)[nH]c1c(N3CCN(Cc4ccc5c(c4)OCO5)CC3)ncnc12	72.2*
CCCc1cc(=O)[nH]c(SCC(=O)Nc2cc3c(cc2C(C)=O)OCO3)n1	1.4
COCCn1nnnc1C(c1ccc(C)cc1)N1CCN(Cc2ccc3c(c2)OCO3)CC1 (stereo not given)	9.0
C=CCn1c(CCNC(=O)C(C)(C)C)nc2ccccc21	13.6
O=S1(=O)C=C(Sc2nc3cc(Cl)ccc3o2)c2ccccc21	75.3*
O=C(Nc1ccc(N2CCOCC2)cc1)c1cnsn1	68.8*
O=C(NCCc1cccc(F)c1)[C@@H]1CSC2c3ccccc3C(=O)N21 (stereo not given in full)	8.7
O=C(Nc1ccc2c(c1)OCO2)Oc1ccccc1	-8.5
Clc1nc2sccn2c1/C=N/n1cnc2ccccc21	-52.3
Cc1ccc(-c2cnc(NC(=O)CCC(=O)N3CCCCC3)n2C)cc1	76.6*
O=C(CN(Cc1ccco1)S(=O)(=O)c1cccs1)Nc1ccccc1C(F)(F)F	-9.4
COc1ccc(C(=O)Cn2c(N3CCOCC3)nc3ccccc32)cc1OC	19.3
COc1cc(CC(=O)Nc2ccc(S(=O)(=O)Nc3ncccn3)cc2)cc(OC)c1OC	0.9
CCN(C(=O)c1cn(CC)c(=O)c2cc(OC)c(OC)cc12)c1ccccc1C	3.2
SMILES	RORa inhibitor
COc1ccc(NC(=O)C(c2ccc(C)cc2)N(C)C(=O)c2cnccn2)cc1 (stereo not given)	-0.9
Nc1nc(N)c2sc3nc4c(cc3c2n1)CCC4	-56.1
CCOC(=O)Cn1c(CCC(=O)O)ccc1-c1ccc(F)cc1	16.8
CC(C)C1N=C2c3ccccc3N=C(SCC#N)N2C1=O (stereo not given)	8.7
CSc1nnc(Cn2c(=O)sc3ccccc32)n1-c1ccccc1C	5.2
CC1(C)N=C(c2ccc(Cl)cc2Cl)C(=O)N1	-8.9
CCNc1nc(N)c(C(=O)c2ccc(Cl)s2)s1	-49.8
C/C(O)=c1/ccc2cccc3nc(C)nc1c23	3.4
CCc1ccc(-c2cn3nc(C)c(C)nc3n2)cc1	85.6*
CCC1SC2=NC(C)=C(C(=O)OC)C(c3cccs3)N2C1=O (stereo not given)	-7.1
COc1ccccc1CNC(=O)C(C)NS(=O)(=O)c1ccc(C)cc1 (stereo not given)	34.2
O=C(Cc1ccccc1)Nc1c(C(=O)N2CCOCC2)cnn1-c1ccccc1	-10.7
c1cncc(-c2nn3c(-c4ccncc4)nnc3s2)c1	-16.7
CCOC(=O)c1sc(C)c(C(=O)NCCCN2CCOCC2)c1N	0.7
N#Cc1c(NC(=O)CSc2ncn[nH]2)sc2c1CCCCC2	87.9*
O=C(c1ccc2c(c1)c(=O)oc1ccccc12)N1CCCCC1	-49.9
Nc1ccc(-c2nc3c(Cl)cc(N)cc3[nH]2)cc1	78.7*
Cn1c(OCc2cccnc2)nc2c1c(=O)n(Cc1ccc(Br)cc1)c(=O)n2C	-2.3
Cc1ccc(-c2nnc(Nc3ccccc3)o2)cc1	60.6*
COC(=O)c1ccc(-c2ccc(CNCC(O)c3ccccc3)o2)cc1 (stereo not given)	-11.2
COc1ccc(C(O)P(=O)(O)CCc2ccccc2)cc1 (stereo not given)	-52.3
C(=N\n1cnnc1)/c1ccc(OC2CSC2)cc1	-20.3
CCCN1Cc2cccc(C(=O)NCc3cccs3)c2C1=O	9.5
COc1ccc(C(=O)Nc2ccc(C)cn2)c(OC)c1	78.3*
CC1CCc2ccccc2N1C(=O)c1cccs1 (stereo not given)	2.4
SMILES	RORa inhibitor
CC(=O)c1ccc(N2CCN(CCC#N)CC2)c(F)c1	16.2
CC(=O)OC1=C(C#N)Cn2ccc3cccc1c32	-3.9
CCc1nc(C)cn1S(=O)(=O)c1cc(Br)ccc1OC	10.5
O=C(OCC(=O)N1CCN(c2ccccc2)CC1)c1ccc2ncsc2c1	4.1
COc1cccc(-c2cc(C(=O)N3C(C)CCCC3C)no2)c1 (stereo not given)	-66.9
O=C(Nc1ccon1)c1cccc(C(F)(F)F)c1	17.3
